A word on the Ki: it is a dissociation constant, usually derived from enzyme kinetics or from competition with a known ligand. Low readings indicate higher affinity, high ones lower affinity. What is called bioavailability is dose-corrected exposure relative to a reference, in per cent. Higher therefore signals good availability. For orientation: half-life means the time needed for the level to fall by half in the phase considered. Low readings indicate rapid decline, high ones slow decline. A word on the IC50: it is the point on the concentration scale where inhibition reaches its midpoint.

Data set [1] deals with Rattus norvegicus. The data set can be described thus: In vivo inhibition of T stimulated prostate growth in rats was reported after oral administration at a dose 10 mg/kg/day.
Data set [2] is described as follows: In vitro inhibitory activity against human adrenal 3-beta hydroxy-delta 5-teroid isomerase. The procedure, abridged: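 Microsomes were prepared from human adrenal tissue by homogenization and differential centrifugation. Inhibitor in 50% DMSO was preincubated 10 min at 37 °C in 100 mM potassium phosphate pH 7.5 with 1 mM NAD+. The reaction was started with 100 nM [3H]DHEA and quenched in ethanol after 15 min. DHEA-to-androstenedione conversion was measured by radio-HPLC.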

Data set [3] in a line: Bioavailability in dog (male Beagle) i.v. administration. The data set is classed as ADME, organism-based, Canis lupus familiaris. The settings on record: in vivo, po, in the assay text read “oral administration” for “[…]”. The procedure, abridged: (§1)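 Male beagles received iv doses of 5 or 10 mg/kg from 5 mg/mL solutions in aqueous 40% (w/v) Molecusol, and some also received oral doses. Heparinized blood was sampled from 0 min to 24 h and assayed by HPLC (UV 304 nm, or thermospray MS). AUC∞ was calculated by the trapezoidal rule.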

A short description of data set [4]: Half-life after intravenous administration of 5 mg/kg/day dose in male beagles. The format is ADME, organism-based, Canis lupus familiaris. The following applies: beagle, dog, in vivo. Details: route intravenous. The essentials:
as §1

Data set [5] concerns the target T1, 3-oxo-5-alpha-steroid 4-dehydrogenase 2 (Homo sapiens, UniProt P31213).
T1 sequence (P31213 whole entry): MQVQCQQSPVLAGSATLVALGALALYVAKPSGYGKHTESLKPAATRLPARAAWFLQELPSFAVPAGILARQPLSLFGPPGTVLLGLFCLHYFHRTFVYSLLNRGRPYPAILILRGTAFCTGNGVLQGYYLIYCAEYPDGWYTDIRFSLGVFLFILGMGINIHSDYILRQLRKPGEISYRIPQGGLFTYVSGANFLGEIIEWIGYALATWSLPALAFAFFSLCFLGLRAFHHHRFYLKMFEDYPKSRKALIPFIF
The data set can be described thus: In vitro inhibitory activity against human type 2 5-alpha reductase.

The target of data set [6] is T2, 3-oxo-5-alpha-steroid 4-dehydrogenase 1 (Homo sapiens, UniProt P18405).
T2 sequence (P18405 whole entry): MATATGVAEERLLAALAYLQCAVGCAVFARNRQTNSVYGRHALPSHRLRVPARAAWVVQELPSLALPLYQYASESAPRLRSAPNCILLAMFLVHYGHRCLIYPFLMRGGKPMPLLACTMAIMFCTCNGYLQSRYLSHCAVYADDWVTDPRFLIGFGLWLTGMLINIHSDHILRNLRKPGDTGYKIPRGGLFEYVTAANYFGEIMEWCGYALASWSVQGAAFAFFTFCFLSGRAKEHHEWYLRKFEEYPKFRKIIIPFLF
Briefly: In vitro inhibitory activity against human type 1 5-alpha reductase. The essentials:
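Used microsomes from baculovirus-infected SF-9 cells expressing recombinant human type 1 5AR, at final enzyme 0.05–5 nM. Buffer at pH 7 and 37 °C contained an NADPH-regenerating system. Inhibitor was preincubated 10 min before adding 100 nM [3H]testosterone.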

The test system of data set [7] is Rattus norvegicus. Briefly: In vivo inhibition of T stimulated prostate growth in rats was reported after oral administration at a dose 10 mg/kg/day. The data set is classed as functional, Prostate gland. The essentials:
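Rats were castrated, and 7 days later dosed orally once daily for 7 days at 10 mg/kg/day in 1 part cremophor:2 parts saline:0.5% Tween 80 (8 rats/group). Testosterone (40 μg/kg sc in corn oil) was given 4 h after each dose. Ventral prostates were weighed on day 8. Weight reduction was expressed as a percent of the finasteride reduction versus T-treated vehicle controls.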

Data set [8] in a line: Half-life after intravenous administration of 10 mg/kg/day dose in male beagles. The format is ADME, organism-based, Canis lupus familiaris. Also noted: route intravenous. The settings on record: beagle, dog, in vivo. The essentials:
as §1

As to `C[C@]12CCC(=O)C=C1NCC1C2CC[C@@]2(C)C1CC[C@@H]2C(=O)NC(c1ccccc1)c1ccccc1` (stereo partly specified), the Reduction in data set [1] was found to be 95%. The compound also registered a Ki in data set [2] of 0.15 µM. The compound also showed a bioavailability in data set [3] of 79%. The compound also had a half-life in data set [4] of 4.8 h. In data set [5], the IC50 is less than 0.0001 µM.

In the case of `CC1=C2NCC3C(CC[C@@]4(C)C3CC[C@@H]4C(=O)NC34CC5CC(CC(C5)C3)C4)[C@@]2(C)CCC1=O` (stereo partly specified), the Ki came to 0.009 µM in data set [2] and 0.0011 µM in data set [6]. The same compound yielded a Reduction in data set [7] of 24%. In data set [5], the IC50 was less than 0.0001 µM.

Turning to `CN1CC2C(CC[C@@]3(C)C2CC[C@@H]3C(=O)NC(c2ccccc2)c2ccccc2)[C@@]2(C)CCC(=O)C=C12` (stereo partly specified), the Ki in data set [2] turned out to be 0.011 µM; in data set [6] it was 0.0064 µM. Moreover, the Reduction in data set [7] is 13%. In data set [5], the IC50 worked out at 0.0002 µM.

As for `C[C@]12CCC(=O)C=C1NCC1C2CC[C@@]2(C)C1CC[C@@H]2C(=O)NC(c1ccc(F)cc1)c1ccc(F)cc1` (stereo partly specified), in data set [1], the Reduction is reported as 90%. In data set [2], this compound returned a Ki of 0.32 µM. The compound further gave a half-life in data set [4] of 5.2 h.

Regarding `C[C@]12CCC(=O)C=C1NCC1C2CC[C@@]2(C)C1CC[C@@H]2C(=O)c1c(F)cccc1F` (stereo partly specified), the Ki amounted to 0.011 µM in data set [2] and 0.039 µM in data set [6]. The compound further had an IC50 in data set [5] of less than 0.0001 µM.

Turning to `CN1CC2C(CC[C@@]3(C)C2CC[C@@H]3C(=O)NC23CC4CC(CC(C4)C2)C3)[C@@]2(C)CCC(=O)C=C12` (stereo partly specified), the Ki turned out to be 0.0027 µM in data set [2] and 0.0085 µM in data set [6]. The same compound displayed a Reduction in data set [7] of 12%. The IC50 in data set [5] is less than 0.0001 µM.

The compound `CN1CC2C(CC[C@@]3(C)C2CC[C@@H]3C(=O)NC(C)(C)C)[C@@]2(C)CCC(=O)C=C12` (stereo partly specified) gave a half-life in data set [8] of 1.4 h. Also, the figures for the Ki in data set [2] and in data set [6] were 0.0066 µM and 0.087 µM, respectively. In data set [3], the bioavailability came out at 80%. Moreover, the Reduction in data set [7] came to 54%.

On to `C[C@]12C=CC(=O)C=C1NCC1C2CC[C@@]2(C)C1CC[C@@H]2C(=O)NC(c1ccccc1)c1ccccc1` (stereo partly specified), for which the Ki stood at 0.99 µM in data set [2] and 0.048 µM in data set [6]. This compound also came in with a Reduction in data set [7] of 0%. The same compound gave an IC50 in data set [5] of less than 0.0001 µM.

Turning to `C[C@]12C=CC(=O)C=C1NCC1C2CC[C@@]2(C)C1CC[C@@H]2C(=O)NC12CC3CC(CC(C3)C1)C2` (stereo partly specified), the figures for the Ki in data set [2] and in data set [6] were 1 µM and 0.074 µM, respectively. Also, the Reduction in data set [7] was determined as 14%. Further, in data set [5], the IC50 is less than 0.0001 µM.

Take `CCN(CC)C(=O)[C@H]1CCC2C3CNC4=C(C)C(=O)C=C[C@]4(C)C3CC[C@@]21C` (stereo partly specified): the Ki amounted to 0.091 µM in data set [2] and 0.28 µM in data set [6]. The compound further came in with an IC50 in data set [5] of 0.0081 µM.

In data set [1], `C[C@]12CCC(=O)C=C1NCC1C2CC[C@@]2(C)C1CC[C@@H]2C(=O)NC(c1ccc(Cl)cc1)c1ccc(Cl)cc1` (stereo partly specified) registered a Reduction of 74%. The compound also gave a Ki in data set [2] of 0.51 µM. This compound also showed a half-life in data set [4] of 12 h.

Regarding `CN1CC2C(CC[C@@]3(C)C2CC[C@@H]3C(=O)NC23CC4CC(CC(C4)C2)C3)[C@@]2(C)CCC(=O)C(Br)=C12` (stereo partly specified), the values for the Ki in data set [2] and in data set [6] were 0.0083 µM and 0.0086 µM, respectively. Also, inhibition in data set [5] was half-maximal at 0.0017 µM (IC50).

Regarding `CCN(CC)C(=O)[C@H]1CCC2C3CN(C(C)C)C4=CC(=O)CC[C@]4(C)C3CC[C@@]21C` (stereo partly specified), the Ki in data set [2] came out at 1.1 µM; in data set [6], 3.4 µM. For the same compound, the IC50 in data set [5] is 0.0049 µM.

`CCN(CC)C(=O)[C@H]1CCC2C3CN(C)C4=CC(=O)CC[C@]4(C)C3CC[C@@]21C` (stereo partly specified): the Ki was determined as 0.0036 µM in data set [2] and 0.18 µM in data set [6]. For the same compound, the Reduction in data set [7] came to 52%. In data set [5], this compound came in with an IC50 of 0.0023 µM.

Turning to `C[C@]12CCC(=O)C=C1NCC1C2CC[C@@]2(C)C1CC[C@@H]2C(=O)NC12CC3CC(CC(C3)C1)C2` (stereo partly specified), the half-life in data set [8] is 1.8 h. The Ki amounted to 0.078 µM in data set [2] and 0.011 µM in data set [6]. For the same compound, the Reduction in data set [7] amounted to 38%.

As for `CC(C)c1cc(C(C)C)c(C(=O)[C@H]2CCC3C4CNC5=CC(=O)CC[C@]5(C)C4CC[C@@]32C)c(C(C)C)c1` (stereo partly specified), the Ki worked out at 1.9 µM in data set [2] and 0.28 µM in data set [6]. The compound also gave an IC50 in data set [5] of 0.0005 µM.

Consider `CC1=C2NCC3C(CC[C@@]4(C)C3CC[C@@H]4C(=O)NC(c3ccccc3)c3ccccc3)[C@@]2(C)CCC1=O` (stereo partly specified), for which the Ki in data set [2] came out at 0.018 µM; in data set [6], 0.0036 µM. For the same compound, in data set [7], the Reduction was found to be 38%. This compound came in with an IC50 in data set [5] of less than 0.0001 µM.

With `CCN(CC)C(=O)[C@H]1CCC2C3CNC4=C(C)C(=O)CC[C@]4(C)C3CC[C@@]21C` (stereo partly specified), the Ki amounted to 0.018 µM in data set [2] and 0.04 µM in data set [6]. The compound also registered a Reduction in data set [7] of 0%.

As for `CC1=C2NCC3C(CC[C@@]4(C)C3CC[C@@H]4C(=O)NC(C)(C)C)[C@@]2(C)CCC1=O` (stereo partly specified), the Ki in data set [2] was 0.0092 µM; in data set [6], 0.012 µM. Besides, the Reduction in data set [7] was determined as 0%. Moreover, in data set [5], half-maximal inhibition (IC50) required 0.0014 µM.

As for `CC(C)CC(=O)[C@H]1CCC2C3CN(C)C4=CC(=O)CC[C@]4(C)C3CC[C@@]21C` (stereo partly specified), the Reduction in data set [1] was 5%. In addition, the results for the Ki in data set [2] and in data set [6] were 0.0011 µM and 0.0031 µM, respectively. The half-life in data set [4] was 2.2 h.

As to `CC(C)(C)NC(=O)[C@H]1CC[C@H]2[C@@H]3CC=C4C=C(C(=O)O)CC[C@]4(C)[C@H]3CC[C@]12C` [EPRISTERIDE], the Ki in data set [2] worked out at 0.16 µM; in data set [6], 1.6 µM. In data set [5], this compound returned an IC50 of 0.00018 µM.

On to `CC(C)(C)NC(=O)[C@H]1CC[C@H]2[C@@H]3CC[C@H]4NC(=O)C=C[C@]4(C)[C@H]3CC[C@]12C` [FINASTERIDE], for which the half-life in data set [8] was 4.2 h. Moreover, in data set [2], the affinity, expressed as Ki, was 11 µM. In data set [3], this compound gave a bioavailability of 69%. Further, in data set [7], the Reduction is reported as 100%.

For the origin of these results see ChEMBL document CHEMBL1127590 (J Med Chem, 1994).
